# Source: article PMC7105043 (Journal of the Chinese Medical Association, 2017)
# Assays:
# [1] = system: pandemic influenza A (H1N1) virus (A/California/07/2009); assay: microbe, parasite or virus in culture; assay type: cell-based
# [2] = system: pandemic influenza A (H1N1) virus; assay type: cell-based
# [3] = system: A549 cells; assay: XTT cytotoxicity assay; assay type: cell-based, human; conditions: XTT, 3 days; method says A549 cells, Table 1 says MDCK cells
# How it was run: (§1)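 Test compound serially diluted in complete MEM (10% heat-inactivated FBS) and added to A549 cells seeded at 1 × 10^4 cells/well and pre-incubated 24 h. Cells exposed 3 days at 35 °C, 5% CO2, then XTT reagent for 4 h. Absorbance read at 450 nm, reference 620 nm. Viability relative to untreated control (100%). Triplicate wells, at least three independent runs.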
# [4] = system: pandemic influenza A (H1N1) virus; assay type: cell-based; remark: listed apart in the source
# [5] = system: pandemic influenza A (H1N1) virus; assay type: cell-based; remark: listed apart in the source
# [6] = XTT cytotoxicity assay; assay type: cell-based, human; conditions: dog, MDCK cells
# How it was run: as §1
# [7] = system: H1N1 A/Puerto Rico/8/34-NS116-GFP; conditions: ref 25 (Theisen et al); cited from earlier work
# [8] = ref 25 (Theisen et al); cited from earlier work
Compound,inhibition of viral RNA synthesis (qRT-PCR) [2],green fluorescence (viral glycoprotein foci) [4],protective effect against virus infection (cell viability) [5],CC50 at 3 days [6] [µg/mL],also measured
O.Oc1cc(O)c2c(c1)O[C@H](c1ccc(O)c(O)c1)[C@@H](O)C2 [catechin],significant inhibition,decreased in a dose-dependent manner,protective effects,,"Plaque inhibition (EC50) [1]: 18.4 ± 0.7 µg/mL; reduction of viral production (plaque assay) ([1]; 25 μg/mL): approximately 50%; XTT cytoxicity (CC50) [3]: >100 µg/mL; EC50 (XTT viability of infected cells, Fig. 1) [5]: 10 to 25 µg/mL"
O=C(O)c1cc(O)c(O)c(O)c1 [gallic acid],significant inhibition,decreased in a dose-dependent manner,protective effects,22.1 ± 0.6,"reduction of viral production (plaque assay) ([1]; 2.5 μg/mL): approximately 50%; EC50 ([1]; Influenza A virus, H1N1, 72 h, read-out: Plaque inhibition (EC50)): 2.6 ± 0.07 µg/mL; EC50 [7]: 50.8 µM; CC50 [8]: 770 µM"
O=c1c(O)c(-c2ccc(O)cc2)oc2cc(O)cc(O)c12 [kaempferol],,,,> 100,
O=c1c(O)c(-c2ccc(O)c(O)c2)oc2cc(O)cc(O)c12 [quercetin hydrate],,,,> 100,
"C[C@@H]1O[C@@H](OC[C@H]2O[C@@H](Oc3c(-c4ccc(O)c(O)c4)oc4cc(O)cc(O)c4c3=O)[C@H](O)[C@@H](O)[C@@H]2O)[C@H](O)[C@H](O)[C@H]1O [rutintrihydrate, rutin trihydrate]",,,,> 100,
